Shown are actives, neighbours in structure and some others; about 1.5% of the full set was active somewhere.
APJ antagonist: blocks the human apelin receptor APJ | P35414 | CHO-K1 APJ beta-arrestin complementation, luminescence | inhibition, % at 20 µM | 0.32% of 330,000 active;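 active = inhibition above about 40% at 20 µM, limit read from the data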;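 also: cells challenged with 10 nM apelin-13 agonist together with compound; plate controls were apelin-13 plus DMSO wells for no effect and DMSO wells lacking apelin-13 for full effect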
Target sequence (P35414 whole entry, looked up): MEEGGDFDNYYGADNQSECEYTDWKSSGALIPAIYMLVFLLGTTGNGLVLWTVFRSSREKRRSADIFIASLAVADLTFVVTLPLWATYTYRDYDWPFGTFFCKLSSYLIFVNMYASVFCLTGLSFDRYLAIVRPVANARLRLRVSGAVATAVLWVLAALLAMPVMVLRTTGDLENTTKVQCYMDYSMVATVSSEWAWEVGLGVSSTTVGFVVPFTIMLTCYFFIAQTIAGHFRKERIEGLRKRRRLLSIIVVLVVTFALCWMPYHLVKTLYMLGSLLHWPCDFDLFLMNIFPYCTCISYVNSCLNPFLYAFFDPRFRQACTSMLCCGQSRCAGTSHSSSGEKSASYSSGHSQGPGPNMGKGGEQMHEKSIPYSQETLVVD
EBI2 antag: blocks human EBI2 receptor beta-arrestin signaling; AID 651636; inhibition, % at 5 µM; 0.81% of 360,000 active; EBI2 beta-arrestin recruitment, luminescence, 7a,25-OHC stimulated; in the data active = inhibition above about 38%;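 also: enzyme fragment complementation signal reports receptor beta-arrestin coupling in cells; 0% = agonist plus DMSO wells and 100% = wells without agonist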
CXCR6 block: blocks human CXCR6 beta-arrestin recruitment; O00574; CHO-K1 PathHunter CXCR6 beta-arrestin, luminescence; inhibition, % at 20 µM; 0.36% of 360,000 active; in the data active = inhibition above about 34%, passing the limit was not always enough;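 also: antagonist mode with CXCL16 agonist at 10 nM final; 0% = 10 nM CXCL16 with DMSO and 100% = unstimulated wells without agonist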
APJ ag: APJ receptor agonism; CHO-K1 APJ PathHunter beta-arrestin, luminescence; 0% DMSO wells, 100% apelin; activation, % at 20 µM; 0.11% of 330,000 active; P35414;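 active = activation more than six SD over the plate average, tested at 20 µM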;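 also: 0% = DMSO alone and 100% = apelin-13 at 10 nM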
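system = engineered CHO-K1 APJ arrestin reporter cells | input = 1000 cells per well | timing = overnight seeding, 90 min compound at 25 °C, 1 h detection | measured by = enzyme-fragment complementation luminescence | read-out = beta-arrestin recruitment to APJ as agonist activity, luminescent signal | control set = negative DMSO alone, positive Apelin-13 at 10 nM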
CCR6 antag: antagonists of human CCR6 receptor; P51684; CHO-K1 CCR6 PathHunter beta-arrestin, luminescence, CCL20-stimulated; inhibition, % at 20 µM; 0.49% of 340,000 active;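 active = compounds whose inhibition of the agonist-driven luminescence signal at 20 µM reaches about 50%, limit read from the data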;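 also: cells stimulated with CCL20 at 14 nM final; plate controls were DMSO with CCL20 for no effect and DMSO without agonist for full effect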
EBI2 conf: EBI2 (human) antagonism, single concentration confirmation; shares compounds with EBI2 antag; EBI2 beta-arrestin luminescence, 7a,25-OHC antagonism; inhibition, % at 5 µM; 29% of 2,400 active;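 active = inhibition of at least 50%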
EBI2 agonist: activates EBI2, counter-screen for EBI2 antagonists | shares compounds with EBI2 antag | EBI2-expressing cells, agonist mode, luminescence, 60 min; 0% vehicle, 100% 7α,25-dihydroxycholesterol control | activation, % at 5 µM | 2,400 tested, under 10 active | AID 652000;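 active = activation of at least 50%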
bGal counter: counter-screen for EBI2 antagonists: E. coli beta-galactosidase inhibition; 1% of 2,400 active; inhibition, % at 5 µM; purified beta-galactosidase, luminescent Galacton Star, 15 min; shares compounds with EBI2 antag;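 active = replicate-average signal at least 3 plate SD below neutral wells, shown as high inhibition, flagging enzyme-inhibiting false positives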;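 also: 0% = DMSO wells with enzyme and 100% = wells lacking enzyme; higher means stronger loss of beta-gal luminescence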
Starred values were filed as active, the others as inactive; nt = no result shown.

SMILES | APJ antagonist | EBI2 antag | CXCR6 block | APJ ag | CCR6 antag | EBI2 conf | EBI2 agonist | bGal counter
CN1CCN(C(=O)c2ccc(Cl)cc2)CC1 | -6 | -1 | 4 | 0 | 4 | nt | nt | nt
CCOc1ccc(NC(=O)CSc2ccc3nnc(-c4ccccn4)n3n2)cc1 | 17 | -5 | -2 | -7 | 7 | nt | nt | nt
COc1cccc(S(=O)(=O)N2C[C@H](O)COC[C@H]3O[C@@H](CC(=O)N4CCN(C)CC4)CC[C@@H]32)c1 | nt | -7 | nt | nt | nt | nt | nt | nt
COc1cccc(/C=C2\CCC(C3CCCC3)C2=O)c1OC (stereo not given) | 12 | 1 | 3 | -3 | 14 | nt | nt | nt
O=C(c1cc2c(s1)-c1ccccc1OC2)N1CCCC1 | 2 | 2 | 0 | -3 | -12 | nt | nt | nt
Cc1ccc(F)c(S(=O)(=O)NC(=O)C2(C)CCN2C(=O)Cc2cc(F)ccc2F)c1 (stereo not given) | nt | -1 | 2 | nt | nt | nt | nt | nt
Cc1cc(S(=O)(=O)n2ccnc2)c(Cl)cc1Cl | -3 | -5 | -1 | -3 | 1 | nt | nt | nt
CCc1ccc(OCC(O)CN2CCC(CN3C(=O)c4cccc5cccc(c45)C3=O)CC2)cc1 (stereo not given) | -14 | 60* | -23 | 4 | -4 | 24 | 0 | 2
O=C(NNC(=O)C12CC3CC(CC(C3)C1)C2)c1cnccn1 | 3 | 4 | 13 | -1 | 10 | nt | nt | nt
O=C(NCCOc1ccc(Cl)cc1)c1cccc(S(=O)(=O)N2CCCC2)c1 | 15 | 56* | -6 | -2 | 15 | 47 | -1 | -10
O=C1OCCC1Sc1nnc(-c2ccccc2Cl)n1Cc1ccccc1 (stereo not given) | 5 | 53* | 4 | -3 | -5 | 12 | 0 | -7
Cc1ccc(C)c(N2CCN(C(=O)c3csc4ccccc34)CC2)c1 | 19 | 48* | 2 | -5 | 15 | 32 | 1 | 3
COc1ccc(-n2c(Cc3cccn3C)nnc2SCC(=O)Nc2ccccc2OC)cc1 | 8 | 45* | -8 | 0 | 6 | 31 | 1 | 10
COC(=O)c1ccc2[nH]c3c(c2c1)CC(C)CC3 (stereo not given) | 14 | 50* | -9 | 2 | -15 | 44 | -1 | -12
CCCCCCSc1ccc(-c2nc3ccc(C)cn3c2NCCCC)cc1OC | nt | 63* | 20 | nt | nt | 63* | -2 | -21
COc1ccc(/C=C2\SC(=Nc3ccccc3OC)NC2=O)cc1 | 10 | 1 | 9 | -5 | 10 | nt | nt | nt
O=C(NCc1ccc(Cl)cc1)C1CCN(S(=O)(=O)c2cc([N+](=O)[O-])ccc2Cl)CC1 | 7 | 47* | -7 | 2 | -8 | 39 | 2 | -4
CCOC(=O)c1c(NC(=O)CN(C)C2CCN(C)CC2)sc(C(=O)Nc2ccccc2)c1C | 8 | 3 | -7 | -4 | 12 | nt | nt | nt
COc1ccc(Oc2c(OC)cc(NCc3ccc(CN)cc3)c3ncccc23)cc1 | nt | -42 | 3 | nt | nt | nt | nt | nt
CN1CCN(C(=O)c2ccc(-n3cccc3)cc2)CC1 | 8 | 34* | 0 | 1 | -17 | 23 | 0 | -16
CCOC(=O)c1ccc(Nc2nc(C)cc(C)n2)cc1 | nt | 28 | 1 | nt | 0 | nt | nt | nt
Cc1ccc(-n2c(SCC(=O)Nc3ccc(C(=O)O)cc3)nnc2-c2ccncc2)cc1 | 12 | 7 | -1 | -3 | 12 | nt | nt | nt
CCOC(=O)C1CCN(C(=O)c2cc3cc(C)ccc3[nH]2)CC1 | 12 | 85* | -2 | -2 | 10 | 67* | -1 | -6
Cc1ccc(NCCC(=O)c2ccc(Br)cc2)cc1 | 2 | 3 | 2 | -4 | 2 | nt | nt | nt
COc1ccc(CCNC(=O)/C=C/c2cc(OC)c(OC)c(OC)c2)cc1OC | 8 | 37* | -2 | -3 | 8 | 18 | 1 | 11
